Structures are written as SMILES.

The record followed here is ChEMBL document CHEMBL4680229, “Design, synthesis and bioactivity study of N-salicyloyl tryptamine derivatives as multifunctional agents for the treatment of neuroinflammation” (Eur J Med Chem, 2020).

A short description of series [1]: Induction of apoptosis in LPS-induced hippocampal neuroinflammatory Kunming mouse model at 50 mg/kg, ip administered bid for 6 days by Nissl staining based microscopic method. The format is organism-based. The settings on record: in vivo, 144 h, time 6 day. The procedure, abridged:
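Male Kunming mice (8 weeks, 20–25 g, n = 10/group) were anaesthetised with i.p. chloral hydrate, then given LPS (3 μL of 10 mg/mL) into the lateral ventricle at 0.5 μL/min; sham mice received 3 μL saline. Compound was then given i.p. at 50 mg/kg in saline with 1% methyl cellulose for six consecutive days. Behaviour and deaths were recorded, and hippocampal slices were Nissl-stained.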

Series [2] in a line: Cmax in Sprague-Dawley rat at 50 mg/kg, ip up to 24 hrs by LC-MS analysis. In kind it is ADME, organism-based. The arrangement: route intraperitoneal, dose 50 mg/kg, time <=24. The settings on record: in vivo. The essentials:
(§1)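 Male Sprague-Dawley rats, six per group, single 50 mg/kg intraperitoneal dose; parameters derived by non-compartmental analysis using the linear trapezoidal method; mean ± SD, n = 6.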

A short description of series [3]: Half life in Sprague-Dawley rat at 50 mg/kg, ip up to 24 hrs by LC-MS analysis. As to conditions: in vivo. In kind it is ADME, organism-based. The procedure, abridged:
as §1

Series [4] in a line: Tmax in Sprague-Dawley rat at 50 mg/kg, ip up to 24 hrs by LC-MS analysis. As to conditions: in vivo. The format is ADME, organism-based. The procedure, abridged: as §1
Series [5] is described as follows: Antioxidant activity assessed as DPPH radical scavenging activity incubated for 30 mins. The format is functional. The essentials:
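Compound in ethanol at 2.5–40 μM final, mixed 1:1 with 700 μmol/L ethanolic DPPH; 30 min in the dark at room temperature, absorbance at 515 nm. Serotonin used as standard; EC50 from three independent experiments.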
On the technique in general: Loss of DPPH colour is used to gauge radical scavenging.

Consider `COc1ccc2[nH]cc(CCNC(C)=O)c2c1` [MELATONIN], for which, in series [1], the Activity entry is given as “Toxic”. For the same compound, the Cmax (as a rule, the peak of the concentration-time curve) in series [2] stood at 1150 ng/mL. In addition, the half-life – broadly, the time in which the quantity being followed falls by half – in series [3] is 32.4 min. Also, in series [4], the time of peak concentration (Tmax) (in general, the time at which the peak concentration occurs) was 11.4 min. Also, the EC50 – broadly, the concentration needed to bring the measured effect to its halfway point – in series [5] was more than 40 µM.
